From ChEMBL document CHEMBL3994644, “Discovery of AAT-008, a novel, potent, and selective prostaglandin EP4 receptor antagonist” (Bioorg Med Chem Lett, 2017)
In brackets after ≈: the same amount, converted by molar mass.

Columns and labels:
[1] = molecular target: Prostaglandin E2 receptor EP4 subtype (Rattus norvegicus, UniProt P43114); experiment: Antagonist activity at rat recombinant EP4 receptor assessed as inhibition of PGE2-induced cAMP level by cell based assay; assay type: functional; conditions: read-out: pA2 (converted)
Prostaglandin E2 receptor EP4 subtype, sequence (P43114 whole entry): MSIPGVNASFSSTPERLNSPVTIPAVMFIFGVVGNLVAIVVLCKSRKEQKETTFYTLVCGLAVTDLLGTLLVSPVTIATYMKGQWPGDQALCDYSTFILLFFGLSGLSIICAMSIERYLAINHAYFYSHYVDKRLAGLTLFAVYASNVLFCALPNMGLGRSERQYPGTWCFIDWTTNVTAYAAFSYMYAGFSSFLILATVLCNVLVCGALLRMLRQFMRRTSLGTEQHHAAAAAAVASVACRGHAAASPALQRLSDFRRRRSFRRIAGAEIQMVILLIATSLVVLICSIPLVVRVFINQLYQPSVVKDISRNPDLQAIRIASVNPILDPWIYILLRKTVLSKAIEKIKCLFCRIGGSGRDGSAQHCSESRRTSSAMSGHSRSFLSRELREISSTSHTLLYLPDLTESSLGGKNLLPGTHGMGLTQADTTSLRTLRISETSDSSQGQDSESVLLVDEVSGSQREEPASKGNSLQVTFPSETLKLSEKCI
In short: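 Functional antagonism was measured as inhibition of PGE2-induced cAMP in cells transfected with rodent EP4 (mouse or rat). The value is expressed as pA2.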

Prostacyclin receptor = Prostacyclin receptor (Homo sapiens, UniProt P43119); experiment: Antagonist activity at human IP receptor
Prostacyclin receptor, sequence (P43119 whole entry): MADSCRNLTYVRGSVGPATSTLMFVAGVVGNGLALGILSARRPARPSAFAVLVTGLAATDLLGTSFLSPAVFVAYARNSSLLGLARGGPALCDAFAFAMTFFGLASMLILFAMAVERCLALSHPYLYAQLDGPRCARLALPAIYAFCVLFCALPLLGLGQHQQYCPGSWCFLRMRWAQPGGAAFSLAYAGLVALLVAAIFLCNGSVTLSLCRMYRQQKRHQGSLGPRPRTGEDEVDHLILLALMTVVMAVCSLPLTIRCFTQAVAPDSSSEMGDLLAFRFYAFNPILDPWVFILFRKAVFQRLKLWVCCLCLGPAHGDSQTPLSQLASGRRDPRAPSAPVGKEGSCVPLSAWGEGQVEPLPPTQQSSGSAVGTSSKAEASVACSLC

Thromboxane A2 receptor = molecular target: T1, Thromboxane A2 receptor (Homo sapiens, UniProt P21731); experiment: Antagonist activity at human platelet TP receptor
T1 sequence (P21731 whole entry): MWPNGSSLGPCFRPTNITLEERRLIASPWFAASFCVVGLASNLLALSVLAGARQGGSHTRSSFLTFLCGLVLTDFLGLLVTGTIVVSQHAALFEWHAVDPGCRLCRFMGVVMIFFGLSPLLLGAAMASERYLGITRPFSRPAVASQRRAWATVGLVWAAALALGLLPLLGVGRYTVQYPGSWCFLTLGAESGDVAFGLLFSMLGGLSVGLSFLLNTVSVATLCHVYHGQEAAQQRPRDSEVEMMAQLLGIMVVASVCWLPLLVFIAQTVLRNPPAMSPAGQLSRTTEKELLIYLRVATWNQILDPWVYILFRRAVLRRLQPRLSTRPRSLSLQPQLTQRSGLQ

[2] = molecular target: T2, Prostaglandin E2 receptor EP1 subtype (Homo sapiens, UniProt P34995); experiment: Antagonist activity at human EP1 receptor
T2 sequence (P34995 whole entry): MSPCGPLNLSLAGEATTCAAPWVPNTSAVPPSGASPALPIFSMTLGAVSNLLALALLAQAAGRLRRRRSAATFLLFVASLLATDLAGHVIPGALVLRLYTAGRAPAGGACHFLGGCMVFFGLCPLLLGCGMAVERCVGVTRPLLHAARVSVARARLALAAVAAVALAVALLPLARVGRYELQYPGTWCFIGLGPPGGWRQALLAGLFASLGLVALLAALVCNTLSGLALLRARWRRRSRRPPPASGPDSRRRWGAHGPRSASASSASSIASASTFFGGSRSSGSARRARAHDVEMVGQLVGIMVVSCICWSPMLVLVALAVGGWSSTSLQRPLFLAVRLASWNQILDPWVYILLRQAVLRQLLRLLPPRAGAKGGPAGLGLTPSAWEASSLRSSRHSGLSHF

[3] = Cmax in cynomolgus monkey at 1 mg/kg, po; assay type: ADME, organism-based, Macaca fascicularis; design: dose 1 mg/kg, route oral; conditions: in vivo
In short: (§1)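 Single 1 mg/kg dose given IV or PO to rats, dogs and monkeys. Plasma pharmacokinetic parameters were derived and reported as mean SD, N = 4.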

[4] = Tmax in Sprague-Dawley rat at 1 mg/kg, po; assay type: ADME, organism-based; conditions: in vivo
In short: (§2)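 Oral administration of the compound; Tmax is from plasma concentration–time profiles. Values are mean SD of N = 4 animals per species.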

[5] = Tmax in cynomolgus monkey at 1 mg/kg, po; assay type: ADME, organism-based, Macaca fascicularis; conditions: in vivo; in short: as §2
[6] = AUC (0 to infinity) in Sprague-Dawley rat at 1 mg/kg, po; assay type: ADME, organism-based; design: dose 1 mg/kg, route oral, time infinity; conditions: in vivo; in short: as §1
[7] = Volume of distribution at steady state in Beagle dog at 1 mg/kg, iv; assay type: ADME, organism-based, Canis lupus familiaris; conditions: in vivo, read-out: Vdss
In short: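 A single intravenous injection at 1 mg/kg was given. Plasma concentration–time data gave total clearance (CL_total, mL/min/kg) and steady-state volume of distribution (Vd_ss, L/kg). Values are mean SD of N = 4 animals per species.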

[8] = Oral bioavailability in cynomolgus monkey at 1 mg/kg; assay type: ADME, organism-based, Macaca fascicularis; conditions: in vivo; in short: as §1
[9] = Elimination half life in Sprague-Dawley rat at 1 mg/kg, iv; assay type: ADME, organism-based; conditions: in vivo, read-out: beta t1/2 (converted); in short: as §1
CYP1A = experiment: Inhibition of CYP1A (unknown origin) at 1 uM relative to control; assay type: ADME; conditions: human
In short: (§3)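 CYP1A, CYP2C9, CYP2C19, CYP2D6 and CYP3A activities were each tested with 1 µM test article. Results are given as percent inhibition of enzyme activity.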

CYP2C9 = CYP2C9 (Homo sapiens, UniProt P11712); experiment: Inhibition of CYP2C9 (unknown origin) at 1 uM relative to control; assay type: ADME; in short: as §3
CYP2C9, sequence (P11712 whole entry): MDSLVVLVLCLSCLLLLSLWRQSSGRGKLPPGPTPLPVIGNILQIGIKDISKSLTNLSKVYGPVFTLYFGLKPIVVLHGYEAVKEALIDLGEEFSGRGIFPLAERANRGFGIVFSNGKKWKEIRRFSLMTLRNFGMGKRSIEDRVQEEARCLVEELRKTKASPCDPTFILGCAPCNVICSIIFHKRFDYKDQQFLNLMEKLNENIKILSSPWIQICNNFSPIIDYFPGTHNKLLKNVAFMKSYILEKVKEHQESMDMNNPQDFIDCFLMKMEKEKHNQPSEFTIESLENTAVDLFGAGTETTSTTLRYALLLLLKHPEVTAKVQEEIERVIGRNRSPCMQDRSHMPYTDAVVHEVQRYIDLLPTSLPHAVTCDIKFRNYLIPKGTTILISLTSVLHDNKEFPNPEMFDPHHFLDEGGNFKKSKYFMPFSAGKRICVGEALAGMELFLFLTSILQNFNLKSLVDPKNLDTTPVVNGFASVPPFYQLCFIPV

[10] = Lipophilicity, log D of the compound at pH 6.5; assay type: physicochemical; conditions: buffer
[11] = Solubility of the compound in pH 5.8 water for injection; assay type: physicochemical

C[C@H](NC(=O)c1cc(Cl)cnc1Oc1cccc(F)c1)c1ccc(C(=O)O)cc1
Kb [1]: 0.00457 µM | Ki (Prostacyclin receptor): > 6 µM | Ki (Thromboxane A2 receptor): > 6 µM | IC50 [2]: > 20 µM | Ki [2]: > 6 µM | Cmax [3]: 76 ng/mL | Tmax [4]: 0.75 h | Tmax [5]: 8 h | AUC(0-inf) [6]: 7090 ng·h/mL | Vd [7]: 1.21 L/kg | bioavailability [8]: 73.3% | half-life [9]: 4.59 h | inhibition at 1 µM (CYP1A): < 5% | inhibition at 1 µM (CYP2C9): < 5% | logD [10]: 1.5 | solubility [11]: 4.3 µg/mL (≈ 10.4 µM)
